This is a sample that favours compounds with a hit; in the whole collection about 12% have one here.
Autophagy mod – autophagy modulators in MEF cells, primary screen, imaging, high-content, MEF GFP-LC3. MEF GFP-LC3 puncta imaging; test concentration mostly 10 µM. calls only at 10 µM (by protocol). 0.98% of 190,000 active;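 active = percentage of spot-positive cells more than 3 SD above its plate mean, without a fluorescence outlier flag or 80% toxicity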
MT stabilize HCS – microtubule stabilizers in HeLa cells, primary screen, imaging, high-content imaging; HeLa tubulin immunostaining HCS, 24 h; share of cells brighter than vehicle mean+2SD; % tubulin-high responders, % at 10 µM; 0.83% of 200,000 active; AID 2205, 2009;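 active = plate Z-score above 3 for both tubulin-high and condensed-nucleus cell shares, with cell loss under 80%, at 10 µM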;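 note: anti alpha tubulin signal scored within the nucleus-defined area of each cell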
CHOP inh – inhibitors of CHOP promoter induction, primary screen, cell-based, unfolded protein response, luciferase reporter | CHO-K1 CHOP-promoter luciferase, tunicamycin-induced, 15-18 h | inhibition, % at 10 µM | 3.8% of 220,000 active | AID 2732, 2010;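 active = compounds that reduced the stress-induced luciferase reporter signal by more than about 70% of percent inhibition, limit read from the data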
Dynein cargo inh – inhibitors of GR-EGFP nuclear translocation, primary screen, dynein cargo transport inhibitor project, imaging, high-content, 3617.4 mouse cells. z-score, hits read low. 0.47% of 220,000 active. test concentration mostly 20 µM; stimulated with dexamethasone, 1 µM; stronger effect = lower value;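 active = plate z-score of nuclear minus cytoplasmic receptor signal below a set negative limit, without overly bright fluorescence or cell loss, cut at about -3.5 in these data, passing the limit was not always enough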;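 note: z-score of nuclear minus cytoplasmic ring GR-EGFP intensity difference per well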
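medium = tetracycline-free induction medium containing charcoal-stripped FBS | also added = 1.0 µM final dexamethasone stimulus | schedule = 48 h induction, 1 h compound, 30 min dex at 37 °C | technique = fixed, Hoechst-stained cells imaged at 10x for EGFP | measure = GR-EGFP nuclear translocation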
bCat nuc transl – modulators of beta-catenin nuclear translocation, primary screen, imaging, HeLa cells, immunofluorescence, high-content; nuclear translocation activity, % at 5 µM; 0.3% of 190,000 active; AID 1665, 2009;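 active = nuclear translocation activity above 50% at 5 µM, with a well cell count of 50 or more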;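 note: per-cell ratio of nuclear to cytoplasmic median beta-catenin stain intensity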
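Test system: human HeLa cells, endogenous beta-catenin. Times: 24 h compound exposure, 37°C. Measured by: beta-catenin immunofluorescence imaging with DAPI.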
Lmaj promast – Leishmania major promastigote growth inhibition, primary screen; AID 1063, 2008; 9% of 200,000 active; Leishmania major promastigotes, resazurin fluorescence viability; inhibition, % at 10 µM; in the data active = inhibition above about 50%;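 note: promastigotes grown with compound for 44 hours at 28 °C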
Of the large screens only hits and unclear results are named; the others gave an inactive call.

O=C(COc1ccc(Cl)cc1Cl)c1ccc[nH]1	none (no result: Autophagy mod, MT stabilize HCS, Lmaj promast)
COC(=O)N/N=C/c1cn(Cc2c(Cl)cccc2Cl)c2ccccc12	none
Cc1cc(C)c(NC(=O)c2sc3nc(C)[nH]c(=O)c3c2C)c(C)c1	none
COC(=O)c1c(C)oc2ccc(N(C(=O)c3ccncc3)S(=O)(=O)c3ccccc3)cc12	none
N#Cc1cc(-c2ccccc2)oc1NC(=O)c1ccccc1	MT stabilize HCS 44.0
CCOC(=O)c1oc2ccccc2c1NC(=O)CN1CCOCC1	none
COc1ccc(OC)c(NC(=O)c2ccno2)c1	none
CSc1ccc(C2C(C#N)=C(N)N(c3ccccc3)C3=C2C(=O)CCC3)cc1 (stereo unspecified)	Lmaj promast 74
COc1cc(C2C3=C(CC(C)(C)CC3=O)N(C)C(=O)N2C)cc(OC)c1OC (stereo unspecified)	none
CCc1ccccc1NC1c2ccccc2C(=O)N1Cc1ccco1 (stereo unspecified)	CHOP inh 75
Cc1c(C(=O)OCCOc2ccc(Br)cc2)sc(=S)n1C	none
COC(=O)c1ccccc1NC(=O)c1cn(-c2ccc(C)c(C)c2)c(=O)c2ccccc12	none
O=C(COC(=O)CC1CC2CCC1C2)Nc1ccc(F)cc1 (stereo unspecified)	none
CCC(=O)NCCc1nc2cc(NC(=O)c3ccccc3OC)ccc2n1C	none
CC(C)c1ccc2c(c1)CCC1C(C)(CN)CCCC21C (stereo unspecified)	CHOP inh 102 (no result: Autophagy mod, MT stabilize HCS, Lmaj promast)
CN(C)C(=S)N=Nc1[nH]c2ccccc2c1O	Lmaj promast 97
Cc1cc(NC(=O)CSc2nc(C(C)C)nc3sc4c(c23)CCCC4)no1	CHOP inh 76.7
O=C(/C=C/c1ccc2ccccc2n1)c1cc(Br)ccc1O	none (no result: Autophagy mod, MT stabilize HCS, Lmaj promast)
Cc1cccc(NC(=O)/C=C/c2ccc([N+](=O)[O-])s2)c1	Lmaj promast 100
O=C(Cn1c(=O)oc2cc(S(=O)(=O)N3CCCC3)ccc21)Nc1ccc(C(F)(F)F)cc1	Lmaj promast 52.1
O=C(CNc1ccc2ccccc2c1)N/N=C/C=C/c1cccc([N+](=O)[O-])c1	CHOP inh 90
CCOC(=O)COc1cccc2c(=O)n(CC(N)=O)ccc12	none (no result: Autophagy mod, MT stabilize HCS, Lmaj promast)
C=CCn1c(SCC(O)Cn2c3ccccc3c3ccccc32)nnc1-c1ccco1 (stereo unspecified)	CHOP inh 77
Cc1ccc(S(=O)(=O)c2c(N)n(CCC(C)C)c3nc4ccccc4nc23)cc1	Lmaj promast 69 (no result: bCat nuc transl)
O=C(c1cccnc1Cl)N1CCOCC1	none
O=C1c2ccccc2C(=O)c2[nH]cnc21	none (no result: Autophagy mod, MT stabilize HCS, Lmaj promast)
CCOC(=O)C1=C(c2ccccc2)Nc2ncnn2C1c1cccc(OC)c1OC (stereo unspecified)	Lmaj promast 99.9
COc1cc(NC(=O)CSc2nc(C)c(C)c(C)n2)cc(OC)c1	none
CCOc1cc(S(=O)(=O)N(Cc2ccccc2)Cc2ccccc2)c(OCC)cc1-n1cnnn1	Lmaj promast 92.5
COc1ccc(C)cc1NC(=O)C(Sc1nnc(-c2ccncc2)n1-c1ccc(Cl)cc1)c1ccccc1 (stereo unspecified)	none
Cc1ccccc1NC(=O)COC(=O)/C=C/c1cn(-c2ccccc2)nc1-c1cccnc1	Lmaj promast 52.9 (no result: bCat nuc transl)
CC(C)(C)NCCOCCOc1ccccc1-c1ccccc1	none
CCCCCCCn1c(=N)n(CC(=O)c2ccco2)c2ccccc21	Lmaj promast 100.4
Cc1ccc(-c2csc3nc(-c4ccncc4)[nH]c(=O)c23)cc1	none (no result: Autophagy mod, MT stabilize HCS, Lmaj promast)
CCCN1C(=O)/C(=N\OCC(=O)NC23CC4CC(CC(C4)C2)C3)c2ccccc21	none
CSCCC(N=C(NS(=O)(=O)c1ccccc1)c1ccccc1)C(=O)O (stereo unspecified)	none (no result: Autophagy mod, MT stabilize HCS, Lmaj promast)
Cc1ccc(S(=O)(=O)Nc2cccc3c2CCCC3)cc1	Lmaj promast 54
Cc1ccc(-c2nnn(CC(=O)N(Cc3cccs3)C(C(=O)NC(C)(C)C)c3ccc(C)o3)n2)o1 (stereo unspecified)	CHOP inh 76.2
O=C(OCC(=O)c1c[nH]c2ccccc12)c1cc2ccccc2cc1O	CHOP inh 72.6, Lmaj promast 61.8 (no result: bCat nuc transl)
O=C(NC1CCCc2ccccc21)C1CCN(S(=O)(=O)c2ccccc2F)CC1 (stereo unspecified)	Lmaj promast 85
CC1CN(S(=O)(=O)c2ccc(Cl)c(C(F)(F)F)c2)CC(C)O1 (stereo unspecified)	none
Cc1cc([N+](=O)[O-])c(C)cc1-c1ccc(/C=N/NC(=O)c2cccnc2)o1	Lmaj promast 100
O=C(Nc1cccc(Cl)c1N1CCCC1)c1ccc([N+](=O)[O-])o1	Lmaj promast 86.5
COP(=O)(OC)c1nc(-c2ccccc2)oc1N1CCOCC1	Lmaj promast 51
OC(CCN1CCCCC1)(c1ccccc1)C1CCCCC1 (stereo unspecified)	none (no result: bCat nuc transl)
COc1ccc(C(NC(=O)C(C)C)c2ccc3cccnc3c2O)cc1 (stereo unspecified)	CHOP inh 79 (no result: Autophagy mod, MT stabilize HCS, Lmaj promast)
CCCCNC(=O)NNC(=O)c1cc(C)on1	none (no result: Autophagy mod, MT stabilize HCS, Lmaj promast)
CCOc1cc(/C=N/NC(=O)C(=O)N2CCCC2)ccc1O	none (no result: MT stabilize HCS)
O=C(NCCCn1ccnc1)c1noc2c1CCc1ccccc1-2	Lmaj promast 88
CCOc1cc(C(=O)OCC(=O)Nc2cc(C)on2)cc(OCC)c1OCC	none
Cc1cc(C)c(OCCCCN(C)C)c(Br)c1	Lmaj promast 85
CC1(C)CSC(=NCCc2ccccc2)N1C(=O)c1ccc(C#N)cc1	Lmaj promast 92
Cc1oc2ccc(NS(=O)(=O)c3ccccc3)cc2c1C(=O)Nc1ccccc1	none
N=c1c2c(-c3ccccc3)c(-c3ccccc3)oc2ncn1CCCN1CCOCC1	Lmaj promast 87
C(=C\c1nccc2c1[nH]c1ccccc12)/c1ccccc1	none (no result: Autophagy mod, MT stabilize HCS, Lmaj promast)
Cc1cc(Cl)c(S(=O)(=O)Nc2ccccn2)cc1OCC(N)=O	none (no result: bCat nuc transl)
CCOc1ccc(-c2[nH]ncc2Oc2ccccc2OC)c(O)c1	CHOP inh 82
O=S(=O)(c1ccc2nc(SCc3ccc(Cl)cc3)[nH]c2c1)N1CCOCC1	Lmaj promast 81.3
NC(=O)NC(Cc1ccccc1)c1ccccc1 (stereo unspecified)	none
O=[N+]([O-])c1cc(C(F)(F)F)ccc1NCCCCNS(=O)(=O)c1ccc(Cl)cc1	none

Source: PubChem BioAssay
